# Screens as filed in PubChem BioAssay.
# A selection: hits, their analogues and other compounds. The true share with any hit is near 1.3%.
# MLL AF4-AF9 inh = inhibitors of AF4 peptide binding to AF9, primary screen, biochemical, AlphaScreen, biotin-AF4 peptide, FLAG-AF9, single point; AID 651704, 2012; Protein AF-9 (Homo sapiens), P42568; inhibition, % at 10 µM; actives 0.47% (n = 350,000);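 active = every replicate reaching a set inhibition limit, whatever the replicate mean, cut at about 25% in these data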
# S100A4 MyoIIA = inhibitors of S100A4-myosin IIA peptide binding, primary screen, biochemical, fluorescence polarization, TAMRA-MyoIIA peptide | inhibition, % at 10.7 µM | actives 0.14% (n = 360,000) | Protein S100-A4 (Homo sapiens), P26447 | AID 652163, 2013;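 active = mean inhibition of at least 70% across replicates, with every replicate also reaching that level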
#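 Material: S100A4 monomer protein / Buffer or medium: 50 mM HEPES pH 7.2, 10 mM CaCl2, 100 mM KCl / Times: 5 min incubation before reading / Benchmarks: neutral control DMSO, positive control TFP / Reagent: labelled myosin peptide probe, 5 nM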
# RAD52 anneal inh = RAD52 DNA annealing inhibitors, primary screen, biochemical, FRET, single point, set 2; AID 651710, 2012; recombinant RAD52 DNA annealing, FRET fluorescence; actives 0.46% (n = 360,000); inhibition, % at 18.7 µM;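 active = every replicate showing at least 50% inhibition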
# Xi reactivation = activators of inactive X chromosome reactivation, primary screen, imaging, XiGFP fibroblasts, GFP high-content imaging, set 2; activation, % at 7.58 µM; actives 0.055% (n = 360,000); AID 743238, 2013; XiGFP mouse fibroblasts, % GFP-positive cells imaging, 3 d; cells co-treated with 5-aza-dC sensitizer; scaled so ellipticine positive control = 100%;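 active = mean normalized replicate activation at least 10% and every replicate at or above 10%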
#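 System: SV40-immortalized XiGFP fibroblast cells, line 68-5-11 / Incubation: 3-day compound exposure, then 15 min fixation at room temperature / Compound: single concentration per compound, delivered by pin transfer / Buffer or medium: DMEM plus 5-aza-dC sensitizer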
# CASP6 VEID inh = human caspase-6 inhibitors, primary screen, biochemical, VEID-R110 fluorescence, single point, set 2 | P55212 | actives 0.53% (n = 350,000) | purified caspase-6, Z-VEID-R110 cleavage fluorescence | AID 686996, 2013 | inhibition, % at 12.5 µM;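 active = mean inhibition across replicates at least about 35%, with every replicate also reaching that limit, limit read from the data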
# RAD54 branch = inhibitors of human RAD54 branch migration, primary screen, biochemical, fluorescence, single point; DNA repair and recombination protein RAD54-like (Homo sapiens), Q92698; RAD54 Holliday junction branch migration, FAM/BHQ fluorescence; inhibition, % at 10.4 µM; actives 0.14% (n = 360,000);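 active = mean normalized replicate activity at least 40 and at least half of replicates scoring 40 or more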;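 also: inhibitors cause a drop in the FAM fluorescence signal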
# Target sequence (Q92698 whole entry, looked up): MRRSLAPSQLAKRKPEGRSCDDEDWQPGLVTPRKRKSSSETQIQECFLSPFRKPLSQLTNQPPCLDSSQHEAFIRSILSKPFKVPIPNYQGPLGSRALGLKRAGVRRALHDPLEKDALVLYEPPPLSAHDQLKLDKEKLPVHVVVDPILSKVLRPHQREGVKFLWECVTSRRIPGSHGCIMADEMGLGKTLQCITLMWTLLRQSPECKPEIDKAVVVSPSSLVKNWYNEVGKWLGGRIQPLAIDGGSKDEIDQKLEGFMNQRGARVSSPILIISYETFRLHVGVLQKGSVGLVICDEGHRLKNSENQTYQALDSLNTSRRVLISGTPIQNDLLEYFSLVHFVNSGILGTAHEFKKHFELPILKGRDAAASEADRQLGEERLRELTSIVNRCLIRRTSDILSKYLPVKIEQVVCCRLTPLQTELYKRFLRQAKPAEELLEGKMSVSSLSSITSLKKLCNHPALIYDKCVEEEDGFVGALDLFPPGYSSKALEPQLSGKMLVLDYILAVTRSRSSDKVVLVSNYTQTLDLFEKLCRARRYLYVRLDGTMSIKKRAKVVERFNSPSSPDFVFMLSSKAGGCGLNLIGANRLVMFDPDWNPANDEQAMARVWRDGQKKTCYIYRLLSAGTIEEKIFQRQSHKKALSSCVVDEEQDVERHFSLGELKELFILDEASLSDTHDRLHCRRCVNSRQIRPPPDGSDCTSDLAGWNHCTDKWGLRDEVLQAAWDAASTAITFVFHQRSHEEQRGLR
# A number is an active result; 0 = inactive; ? = inconclusive; - = no result given; + = active, no number.
SMILES,MLL AF4-AF9 inh,S100A4 MyoIIA,RAD52 anneal inh,Xi reactivation,CASP6 VEID inh,RAD54 branch
O=C(c1cccc(Cl)c1)C1CCCN(C(=O)c2ccc3c(c2)OCO3)C1 (stereo not given),31,0,0,0,0,0
O=C(N/N=C/c1cc(Br)c(Br)o1)C(O)c1ccccc1 (stereo not given),0,0,0,0,40,-
C[C@@H]1CCCCO[C@@H](CN(C)Cc2ccccc2)[C@@H](C)CN([C@@H](C)CO)C(=O)c2cc(NS(=O)(=O)c3cn(C)cn3)ccc2O1,0,0,0,0,0,0
CCCNC(=O)c1ccc2c(=O)c(O)c(-c3ccc(C)cc3)[nH]c2c1,0,0,0,0,0,0
COc1ccc(Nc2ccc(OC)cc2)cc1,81.0,0,0,0,0,0
C[C@@H]1CN([C@@H](C)CO)C(=O)c2cccc(NS(C)(=O)=O)c2O[C@@H]1CN(C)S(C)(=O)=O,0,0,0,0,0,0
CCNC(=O)C[C@H]1CC[C@H]2[C@@H](COC[C@@H](O)CN2C(=O)Nc2ccc(C(F)(F)F)cc2)O1,0,0,0,0,0,0
COC(=O)c1ccccc1-c1ccc(/C=N/NC(=O)c2cc3ccccc3o2)o1,-,-,-,-,-,0
C[C@@H](NC(=O)C[C@@H]1CC[C@@H](NC(=O)CN2CCOCC2)[C@@H](CO)O1)c1ccccc1,0,0,0,0,62.8,0
CO[C@H]1CN(C)C(=O)c2cc(NC(=O)Nc3ccccc3F)ccc2OC[C@H](C)N(CCC(F)(F)F)C[C@@H]1C,0,0,0,0,0,0
COc1ccc(NC(=O)Nc2ccc3c(c2)C(=O)N([C@H](C)CO)C[C@@H](C)[C@H](CN(C)CC2CC2)OCCCC[C@H](C)O3)cc1,0,0,0,0,-,-
CCCN1C[C@@H](C)[C@@H](OC)CN(C)C(=O)c2ccc(NC(=O)Nc3cccc(OC)c3)cc2OC[C@@H]1C,0,0,67.5,0,0,0
COc1ccc(CC(=O)N/N=C(\C)c2cccnc2)cc1,0,0,0,0,0,0
O=C(NCCCN1CCOCC1)c1cc2c(=O)[nH]c3ccccc3c2s1,-,0,0,-,0,0
CCOc1ccc(S(=O)(=O)Nc2cc(NS(=O)(=O)c3ccc(OCC)cc3)cc(C(=O)O)c2)cc1,0,0,0,0,70,0
CC(=O)Nc1ccc(S(=O)(=O)Nc2cc(C)cn(Cc3ccccc3)c2=O)cc1,-,-,-,-,-,0
COc1ccc2c3c(n(C)c2c1)[C@@H](CO)NCC31CN(Cc2ccc(-c3ccccn3)cc2)C1,45.0,0,95.9,0,0,-
Nc1cccnc1Oc1ccc(F)cc1F,0,0,0,0,46,-
C[C@H](CO)N1C[C@H](C)[C@@H](CN(C)Cc2ccc(Cl)c(Cl)c2)Oc2ccc(NC(=O)Nc3cccc4ccccc34)cc2CC1=O,0,0,54,0,0,0
COc1ccc(NC(=O)/C(C#N)=C\c2ccc(Br)o2)cc1,0,0,0,0,45,-
CC(=O)N(C)C[C@@H]1Oc2ncc(-c3ccc(C(=O)N(C)C)cc3)cc2C(=O)N([C@H](C)CO)C[C@H]1C,0,0,0,0,0,0
COc1ccc(N2C(=O)Cc3ccccc3C2=O)cc1,0,0,0,0,43,0
NC(=O)N/N=C/c1sc(N2CCCCC2)nc1-c1cccs1,30,0,0,0,0,0
Cc1cccc(C2Nc3cccc4cccc(c34)N2)c1,0,0,0,0,0,0
CCNC(=O)C[C@@H]1CC[C@@H]2[C@@H](COc3ccc(NC(=O)c4cscn4)cc3C(=O)N2C)O1,0,0,0,0,0,0
SMILES,MLL AF4-AF9 inh,S100A4 MyoIIA,RAD52 anneal inh,Xi reactivation,CASP6 VEID inh,RAD54 branch
COc1ccccc1N(Cc1ccccc1)S(=O)(=O)c1cccc(C(=O)Nc2ccccn2)c1,0,0,0,0,39,0
CNC[C@H]1Oc2ccc(N(C)C)cc2CC(=O)N(C)C[C@@H]1C,-,-,-,0,-,-
CO[C@H]1/C=C/O[C@@]2(C)Oc3c(C)c(O)c4c(O)c(c(C=NN5CCN(C)CC5)c(O)c4c3C2=O)NC(=O)/C(C)=C\C=C\[C@H](C)[C@H](O)[C@@H](C)[C@@H](O)[C@@H](C)[C@H](OC(C)=O)[C@@H]1C,31.2,0,0,0,0,0
N#Cc1cc(Cl)c(N2CCOCC2)cc1C#N,-,-,-,-,-,0
CC1=[N+](C)c2c(ccc3cccnc23)C1(C)C,29,159,0,?,0,-
COc1ccc2nc(-c3ccccc3)cc(OC)c2c1,0,0,0,0,0,-
O=S(=O)(Nc1ccccc1)c1cccc2nsnc12,0,0,0,0,35.6,0
CCCC(=O)N/C(N)=N/c1nc(C)c2cc(C)ccc2n1,0,0,0,0,0,0
CC(C)(C)CC(C)(C)N=C1Nc2ccccc2NC12C[C@H]1CCC(=O)N3CC[C@@H](C2)[C@@H]13 (stereo not given in full),28.2,0,0,0,0,0
Cn1cccc1/C=C1\SC(=S)N(NC(=O)c2ccccc2O)C1=O,0,0,0,0,0,-
Cc1ccc2c(c1)c1c(n2CC(O)CNC2CCCCC2)CCCC1 (stereo not given),30,0,0,0,49,0
O=C1C=C(O)c2[nH]c(=O)ccc2C1=O,0,0,0,0,84,-
O=C(c1cccc(F)c1)N1CC[C@H]2[C@H](CO)Nc3ccc(-c4ccc(F)cc4)cc3[C@H]21,0,102,0,0,0,0
O=C(NCc1ccccc1)c1ccc2nc(-c3ccco3)c(-c3ccco3)nc2c1,-,-,-,-,-,0
CCC(C)(C)c1ccc(OCCCC[n+]2ccccc2)c(C(C)(C)CC)c1,30,0,0,0,0,-
CN(C)CC#Cc1ccc([C@@H]2[C@@H](CO)N3CCCCN(C(=O)CN(C)C)C[C@H]23)cc1,0,0,60.9,0,0,0
CCC(=O)N1C[C@H](C)[C@@H](OC)CN(C)C(=O)c2cc(NC(=O)CC(F)(F)F)ccc2OC[C@@H]1C,-,-,-,0,-,-
CCNC(=O)Nc1ccc2c(c1)C(=O)N(C)[C@@H]1CC[C@H](CC(=O)N[C@H](C)c3ccccc3)O[C@@H]1CO2,0,0,0,0,-,0
Cc1cc2[nH]c3ccccc3c2c(C)n1,0,0,0,0,0,-
C[C@@H]1CN(C)C(=O)c2cccnc2O[C@H]1CN(C)C,-,-,-,0,-,-
